# Measured values reported in ChEMBL document CHEMBL1148827, “An investigation into the cytotoxicity and mode of action of some novel N-alkyl-substituted isatins” (J Med Chem, 2007).
# Calls of active or inactive are those of the source. No cut-off for these calls is given here.
# Legend:
# U-937 [1] = experiment: Cytotoxicity against human U937 cells by MTS assay after 24 hrs; assay type: functional, cell-based; settings: U-937, 24 h
# Jurkat [2] = experiment: Cytotoxicity against human Jurkat cells by MTS assay after 24 hrs; assay type: functional, cell-based
# PC-3 = experiment: Cytotoxicity against human PC3 cells by MTS assay after 24 hrs; assay type: functional, cell-based; settings: PC-3, 24 h
# HCT-116 = experiment: Cytotoxicity against human HCT116 cells by MTS assay after 24 hrs; assay type: functional, cell-based; settings: HCT-116, 24 h
# A-375 = experiment: Cytotoxicity against human A375 cells by MTS assay after 24 hrs; assay type: functional, cell-based; settings: A-375, 24 h
# [3] = Cytotoxicity against human […] cells by MTS assay after 24 hrs; assay type: functional, cell-based
# MCF7 = experiment: Cytotoxicity against human MCF7 cells by MTS assay after 24 hrs; assay type: functional, cell-based; settings: MCF7, 24 h
# U-937 [4] = experiment: Effect on U937 cell morphology assessed as irregular membrane protrusions at 0.39 ug/ml after 24 hrs; assay type: functional, cell-based; settings: Homo sapiens
# Method in brief: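 U937 cells (1.0 × 10⁴) exposed to compounds at 0.39 µg/mL for 24 h, with DMSO vehicle as control. Examined by brightfield light microscopy at 1000× magnification.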
# Bos taurus = species: Bos taurus; experiment: Inhibition of bovine neuronal tubulin polymerization at 10 uM
# Method in brief: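 Polymerization followed 1 h at 37 °C by fluorescence, ex 360 ± 10 nm / em 440 ± 10 nm. Duplicate wells.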
# U-937 [5] = experiment: Cell cycle arrest in human U937 cells assessed as increase in S and sub G1 phase accumulation at 1 uM; assay type: functional, cell-based
# Method in brief: (§1)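 U937 cells treated 4 h or 24 h against DMSO vehicle, with 0.5 µM vinblastine sulfate as reference. Cells (2.0 × 10⁴) fixed in ice-cold 70% ethanol at -20 °C for 30 min to overnight. Stained 30 min at 37 °C with 40 µg/mL PI plus 100 µg/mL RNase A in PBS pH 7.4. DNA content read by flow cytometry and cell-cycle phase proportions calculated.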
# U-937 [6] = experiment: Cell cycle arrest in human U937 cells assessed as increase in S and sub G1 phase accumulation at 2 uM; assay type: functional, cell-based; method in brief: as §1
# Tubulin = experiment: Displacement of [3H]colchicine from tubulin by scintillation proximity assay; assay type: protein-complex assay, Homo sapiens
# U-937 [7] = experiment: Effect on stability of microtubules in U937 cells assessed as alteration of microtubule organisation at 1.7 uM after 24 hrs; assay type: functional, cell-based; settings: Homo sapiens
# Method in brief: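 U937 cells (2.2 × 10⁵/mL) seeded, held 24 h, then exposed 24 h to 0.78 µg/mL (1.7 µM) compound. Controls: 2 µM vinblastine or 2.5% DMSO. […] Cells washed in PBS and imaged by confocal microscopy, excitation 488 nm, emission 500–540 nm.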
# Jurkat [8] = experiment: Activation of caspase in Jurkat cells after 5 hrs relative to staurosporine; assay type: cell-based; settings: Homo sapiens
# Method in brief: (§2)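 Cells exposed to test compound for 5 h at 37 °C; 2 µM staurosporine as positive control. Apo-ONE homogeneous caspase-3/7 reagent then added for 1 h at room temperature. Fluorescence read at excitation 485 nm, emission 520 nm. Values normalized to staurosporine. Means ± SE of one representative experiment run in triplicate.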
# U-937 [9] = experiment: Activation of caspase in U937 cells after 5 hrs relative to staurosporine; assay type: cell-based; settings: Homo sapiens; method in brief: as §2
SMILES,IC50 (U-937 [1]) [nM],IC50 (Jurkat [2]) [nM],IC50 (HCT-116) [nM],IC50 (A-375) [nM],IC50 [3] [nM],IC50 (MCF7) [nM],further results
CC[C@]1(O)C[C@@H]2CN(CCc3c([nH]c4ccccc34)[C@@](C(=O)OC)(c3cc4c(cc3OC)N(C)[C@H]3[C@@](O)(C(=O)OC)[C@H](OC(C)=O)[C@]5(CC)C=CCN6CC[C@]43[C@@H]65)C2)C1 [VINBLASTINE],6880,–,–,–,–,–,–
O=C1C(=O)N(Cc2ccc(C(F)(F)F)cc2)c2cc(Br)ccc21,5210,5210,–,–,–,–,–
COc1ccc(CN2C(=O)C(=O)c3cc(Br)ccc32)cc1,> 36100,–,–,–,–,–,–
O=C1C(=O)N(Cc2ccc(Cl)cc2)c2c(Br)cc(Br)cc21,980,500,1840,1680,2770,3870,IC50 (PC-3): 2170 nM
O=C1C(=O)N(Cc2ccc(Br)cc2)c2c(Br)cc(Br)cc21,630,630,530,1220,1900,5270,IC50 (PC-3): 3440 nM
O=C1C(=O)N(Cc2ccc([N+](=O)[O-])cc2)c2c(Br)cc(Br)cc21,890,890,2700,2500,2750,4320,–
COC(=O)c1ccc(CN2C(=O)C(=O)c3cc(Br)cc(Br)c32)cc1,1190,1190,–,–,–,9050,–
C=CCN1C(=O)C(=O)c2cc(Br)cc(Br)c21,6670,–,–,–,–,–,–
O=C1C(=O)N(Cc2ccccc2)c2c(Br)cc(Br)cc21,1140,1140,–,–,–,7090,–
O=C1C(=O)N(C/C=C/c2ccccc2)c2c(Br)cc(Br)cc21,2370,1420,–,–,–,7810,Activity (U-937 [4]): Active; Activity (Bos taurus): Active
COc1cccc(CN2C(=O)C(=O)c3cc(Br)cc(Br)c32)c1,1760,2000,–,–,–,2350,–
COc1ccc(CN2C(=O)C(=O)c3ccccc32)cc1,> 46800,–,–,–,–,–,–
CC(C)(C)c1ccc(CN2C(=O)C(=O)c3cc(Br)cc(Br)c32)cc1,1130,660,1660,890,980,2640,Activity (U-937 [4]): Active; IC50 (PC-3): 3060 nM
Cc1ccc(CN2C(=O)C(=O)c3cc(Br)cc(Br)c32)cc1,490,490,1220,2000,1910,11000,Activity (U-937 [5]): Active; IC50 (PC-3): 4570 nM; Activity (U-937 [6]): Active; Activity (Bos taurus): Active
COc1cc(-c2ccc3c(c2)NC(=O)/C3=C\c2ccc[nH]2)ccc1O,–,–,–,–,–,–,IC50 (Tubulin): 130 nM
COc1ccc(CN2C(=O)C(=O)c3c(Br)cccc32)cc1,> 36100,–,–,–,–,–,–
COc1ccc(CN2C(=O)C(=O)c3ccc(Br)cc32)cc1,34100,–,–,–,–,–,–
O=C(O)c1ccc(CN2C(=O)C(=O)c3cc(Br)cc(Br)c32)cc1,> 14200,> 14200,–,–,–,> 14200,–
O=C1C(=O)N(Cc2ccc(C(F)(F)F)cc2)c2c(Br)cc(Br)cc21,800,690,840,1250,540,7130,Activity (U-937 [7]): Active; Activity (U-937 [5]): Active; Activity (Jurkat [8]): Active; IC50 (PC-3): 1170 nM; Activity (U-937 [9]): Active; Activity (U-937 [6]): Active; Activity (Bos taurus): Active
O=C1C(=O)N(Cc2ccccc2[N+](=O)[O-])c2c(Br)cc(Br)cc21,2270,–,–,–,–,3180,–
O=C1C(=O)N(Cc2ccc(I)cc2)c2c(Br)cc(Br)cc21,2300,580,3360,2400,2920,4220,Activity (U-937 [4]): Active; IC50 (PC-3): 10900 nM
COCCN1C(=O)C(=O)c2cc(Br)cc(Br)c21,3440,8950,–,–,–,6670,–
CC(C)CCN1C(=O)C(=O)c2cc(Br)cc(Br)c21,2400,3470,–,–,–,7490,Activity (U-937 [4]): Active
O=C1C(=O)N(Cc2ccc(-c3ccccc3)cc2)c2c(Br)cc(Br)cc21,760,740,830,1190,2060,4880,IC50 (PC-3): 3420 nM; Activity (Bos taurus): Active
COc1ccc(CN2C(=O)C(=O)c3cccc(Br)c32)cc1,17600,–,–,–,–,–,–
